Active and inactive are the calls of the source. The calls are words filed in the database; no cut-off is given here.
How the values were obtained:
[1] = target: T1, DNA topoisomerase 1 (Homo sapiens, UniProt P11387); test: Poison activity at recombinant human TOP1 expressed in baculovirus infected Sf9 insect cells assessed as decrease in relaxed supercoiled pBS(SK+) DNA mobility measured after 30 mins by ethidium bromide staining based agarose gel electrophoresis
T1 sequence (P11387 whole entry): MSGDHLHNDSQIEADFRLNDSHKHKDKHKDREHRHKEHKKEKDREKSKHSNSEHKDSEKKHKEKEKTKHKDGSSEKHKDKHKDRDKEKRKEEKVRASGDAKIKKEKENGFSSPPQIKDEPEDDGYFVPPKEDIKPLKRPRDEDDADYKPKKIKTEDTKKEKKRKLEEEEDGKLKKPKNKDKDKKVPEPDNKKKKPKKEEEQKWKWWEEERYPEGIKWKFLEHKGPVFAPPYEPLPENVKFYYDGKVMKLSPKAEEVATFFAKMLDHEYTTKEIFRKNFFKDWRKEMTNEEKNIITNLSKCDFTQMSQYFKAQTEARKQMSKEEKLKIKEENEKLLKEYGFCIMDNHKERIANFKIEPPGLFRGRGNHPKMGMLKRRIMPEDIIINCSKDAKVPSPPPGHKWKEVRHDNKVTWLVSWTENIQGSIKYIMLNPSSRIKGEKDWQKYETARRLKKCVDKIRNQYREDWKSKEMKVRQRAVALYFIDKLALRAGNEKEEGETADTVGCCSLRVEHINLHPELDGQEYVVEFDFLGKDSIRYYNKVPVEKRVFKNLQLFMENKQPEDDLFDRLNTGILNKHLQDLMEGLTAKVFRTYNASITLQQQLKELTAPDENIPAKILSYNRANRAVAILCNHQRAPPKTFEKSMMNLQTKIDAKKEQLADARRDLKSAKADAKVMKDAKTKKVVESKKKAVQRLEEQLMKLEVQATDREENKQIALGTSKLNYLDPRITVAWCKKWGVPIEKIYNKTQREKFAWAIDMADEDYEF
Outline: (§1)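 Top1 is recombinant human enzyme purified from baculovirus-infected Sf-9 cells. Supercoiled pBS (SK+) DNA (90 fmol) is incubated with 30 fmol Top1 (3:1 DNA:enzyme molar ratio) in relaxation buffer, with compound added simultaneously, 30 min at 37 °C. Relaxed isomers are resolved on 1% agarose and percent relaxation inhibition is quantified. Triplicate, mean ± SD.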

[2] = system: DNA; test: Binding affinity to Escherichia coli pBS(SK+) DNA assessed as TOP1-mediated unwinding effect at 50 to 200 uM measured after 15 mins by EtBr staining based agarose gel electrophoresis method; format: nucleic-acid assay
Outline: (§2)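 Relaxed pBS (SK+) substrate made by treating supercoiled plasmid with excess Top1, then proteinase K digestion at 37 °C, phenol/chloroform extraction and ethanol precipitation. Reactions hold 50 fmol relaxed DNA with compound (20, 50, 100, 200 μM) and are incubated 15 min at 37 °C. Read-out is 1% agarose gel stained with 0.5 μg/mL EtBr under UV, scoring net negative supercoiling.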

[3] = system: Calf thymus DNA; test: Displacement of ethidium bromide from calf thymus DNA at 50 uM by fluorescence assay; format: nucleic-acid assay; conditions: Bos taurus
Outline: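 Fluorescence ethidium displacement run at 25 °C with 1 μM EtBr and 5 nM calf thymus DNA in fluorescence buffer. Test compound titrated over 0–300 μM. EtBr emission read at 590 nm with excitation at 510 nm. Result expressed as % EtBr remaining bound.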

[4] = target: T2, DNA topoisomerase 1 (Homo sapiens) (UniProt P11387); test: Poison activity at recombinant human TOP1 expressed in baculovirus infected Sf9 insect cells assessed as decrease in relaxed supercoiled pBS(SK+) DNA mobility at 100 uM measured after 30 mins by ethidium bromide staining based agarose gel electrophoresis relative to control; design: scale not given: the % may be the effect or the level left; outline: as §1
T2 sequence (whole entry): T1 sequence (P11387 whole entry)

[5] = Stability of the compound in human plasma assessed as parent compound remaining at […] measured after 2 hrs by LC-MS/MS analysis; format: ADME, cell-free; conditions: read-out: Stability
Outline: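 Plasma is thawed, spun at 1400 RCF for 15 min at 4 °C, and supernatant used. Compound (final 1 μM, diluted from acetonitrile/water stock) is incubated in human plasma 2 h at 37 °C with gentle shaking. Aliquots at 0, 15, 30, 60 and 120 min are precipitated with acetonitrile containing internal standard and analyzed by LC–MS/MS. The 0 min reference uses heat-inactivated plasma (56 °C, 45 min). Value is mean % remaining at 2 h.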

[6] = system: Calf thymus DNA; test: Displacement of ethidium bromide from calf thymus DNA up to 300 uM by fluorescence assay; format: nucleic-acid assay; conditions: Bos taurus
Outline: (§3)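 Ethidium displacement fluorescence at 25 °C in fluorescence buffer containing 1 μM EtBr and 5 nM calf thymus DNA, with compound titrated 0–300 μM. Emission is read at 590 nm with 510 nm excitation and plotted as % EtBr bound.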

[7] = target: T1, DNA topoisomerase 1; test: Poison activity at TOP1 in human MCF7 cells assessed as decrease in relaxed supercoiled pBS(SK+) DNA mobility measured after 30 mins by ethidium bromide staining based agarose gel electrophoresis; format: cell-based
Outline: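 The Top1 source is MCF7 whole-cell extract (endogenous enzyme). Extract is incubated with 0.3 μg supercoiled pBS (SK+) DNA and compound added together, 30 min at 37 °C, in relaxation buffer. Supercoiled and relaxed forms are separated on 1% agarose and percent relaxation inhibition is quantified. Triplicate, mean ± SD.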

[8] = target: T2, DNA topoisomerase 1 (Homo sapiens); test: Poison activity at recombinant human TOP1 expressed in baculovirus infected Sf9 insect cells assessed as decrease in relaxed supercoiled pBS(SK+) DNA mobility at 10 uM measured after 30 mins by ethidium bromide staining based agarose gel electrophoresis relative to control; design: scale not given: the % may be the effect or the level left; outline: as §1
[9] = system: MEF; test: Cytotoxicity against TDP1-positive MEF cells assessed as reduction in cell viability measured after 72 hrs by MTT assay; format: functional, cell-based; conditions: Mus musculus
Outline: (§4)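 Cell lines are HCT116, HeLa, NIH:OVCAR-3, and primary TDP1+/+ and TDP1−/− mouse embryonic fibroblasts, each exposed to variable compound concentrations. Viability is measured by MTT. Percent inhibition at each concentration is calculated against untreated control, and IC50 is estimated from these values.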

[10] = system: MEF; test: Cytotoxicity against TDP1-deficient MEF cells assessed as reduction in cell viability measured after 72 hrs by MTT assay; format: functional, cell-based; conditions: Mus musculus; outline: as §4
[11] = system: DNA; test: Binding affinity to Escherichia coli pBS(SK+) DNA assessed as TOP1-mediated unwinding effect at 20 to 200 uM measured after 15 mins by EtBr staining based agarose gel electrophoresis method; format: nucleic-acid assay; outline: as §2
[12] = system: Calf thymus DNA; test: Displacement of ethidium bromide from calf thymus DNA at 200 uM by fluorescence assay; format: nucleic-acid assay; conditions: Bos taurus; outline: as §3
[13] = system: HCT-116; test: Cytotoxicity against human HCT116 cells assessed as reduction in cell viability measured after 72 hrs by MTT assay; format: functional, cell-based; conditions: HCT-116, 72 h; outline: as §4
[14] = Cytotoxicity against human NIH:OVCAR3 cells assessed as reduction in cell viability measured after 72 hrs by MTT assay; format: functional, cell-based; conditions: OVCAR-3, 72 h; outline: as §4
[15] = system: HEK293; test: Cytotoxicity against HEK293 cells assessed as reduction in cell viability measured after 72 hrs by MTT assay; format: cell-based; conditions: Homo sapiens, HEK293, 72 h
Outline: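 MTT cell survival assay in HEK293 cells (from the Developmental Therapeutics Program) exposed to a range of compound concentrations. Percent inhibition of viability at each concentration calculated relative to untreated control, and IC50 estimated from these values.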

Row | SMILES | IC50 [1] | also measured
1 | Cc1ccc(-c2ccc3ncc(-c4nnco4)c(NCCCN4CCOCC4)c3c2)cc1 | > 10 µM | –
2 | COc1ccc(-c2ccc3ncc(-c4nnco4)c(NCCn4ccnc4)c3c2)cc1 | > 10 µM | –
3 | COc1cc(NS(C)(=O)=O)ccc1Nc1c2ccccc2nc2ccccc12 | – | Activity [2]: Active; Activity [3]: Active
4 | COc1ccc(-c2ccc3ncc(-c4nnc(C)o4)c(NCCN4CCOCC4)c3c2)cc1OC | > 10 µM | –
5 | COc1ccc(-c2ccc3ncc(-c4nnco4)c(NCCN4CCOCC4)c3c2)cc1OC | > 10 µM | Activity [4]: 20%
6 | CCOC(=O)c1cnc2ccc(-c3ccc(OC)cc3)cc2c1NCCCn1ccnc1 | > 10 µM | –
7 | COc1ccc(-c2ccc3ncc(-c4nnco4)c(NCCCn4ccnc4)c3c2)c(OC)c1 | > 10 µM | –
8 | COc1ccc(-c2ccc3ncc(-c4nnco4)c(NCCCN4CCOCC4)c3c2)cc1OC | > 10 µM | –
9 | CC[C@@]1(O)C(=O)OCc2c1cc1n(c2=O)Cc2cc3ccccc3nc2-1 [CAMPTOTHECIN] | – | remaining at 2 h [5]: 15.7%
10 | COc1cc([C@@H]2c3cc4c(cc3[C@@H](O[C@@H]3O[C@@H]5CO[C@@H](C)O[C@H]5[C@H](O)[C@H]3O)[C@H]3COC(=O)[C@H]23)OCO4)cc(OC)c1O | – | Activity [2]: inactive; Activity [6]: inactive
11 | COc1ccc(-c2ccc3ncc(-c4nnco4)c(NCCN4CCOCC4)c3c2)cc1 | > 10 µM | Activity [4]: 50%
12 | COc1ccccc1-c1ccc2ncc(-c3nnco3)c(NCCCn3ccnc3)c2c1 | > 10 µM | –
13 | CNc1c(-c2nnco2)cnc2ccc(-c3ccc(OC)cc3)cc12 | > 10 µM | –
14 | Oc1ccc(-c2ccc3ncc(-c4nnco4)c(NCCCn4ccnc4)c3c2)cc1 | > 10 µM | –
15 | COc1ccc(-c2ccc3ncc(-c4nnco4)c(NCCCN4CCOCC4)c3c2)cc1 | 1.79 µM | remaining at 2 h [5]: 83.4%; IC50 [7]: 2.51 µM
16 | Fc1ccc(-c2ccc3ncc(-c4nnco4)c(NCCCn4ccnc4)c3c2)cc1 | > 10 µM | –
17 | COc1ccc(-c2ccc3ncc(-c4nnc(C)o4)c(NCCN4CCOCC4)c3c2)cc1 | > 10 µM | –
18 | COc1ccc(-c2ccc3ncc(-c4nnc(C)o4)c(NCCCn4ccnc4)c3c2)cc1 | > 10 µM | –
19 | c1ccc(-c2ccc3ncc(-c4nnco4)c(NCCCn4ccnc4)c3c2)cc1 | > 10 µM | Activity [8]: 40%
20 | COc1ccc(-c2ccc3ncc(-c4nnco4)c(NCCCn4ccnc4)c3c2)cc1 | – | IC50 [9]: 2.91 µM; IC50 [10]: 1.02 µM; remaining at 2 h [5]: 93.3%; Activity [11]: inactive; Activity [12]: inactive; IC50 [13]: 2.34 µM; IC50 [14]: 2.35 µM; IC50 [15]: 8.34 µM
21 | CCOC(=O)c1cnc2ccc(-c3ccc(OC)c(OC)c3)cc2c1NCCCn1ccnc1 | > 10 µM | –
22 | COc1ccc(-c2ccc3ncc(-c4nnco4)c(NCCCn4ccnc4)c3c2)c(C)c1 | > 10 µM | –
23 | COc1ccc(-c2ccc3ncc(-c4nnco4)c(NCCCn4ccnc4)c3c2)cc1OC | > 10 µM | –
24 | COc1ccc(-c2ccc3ncc(-c4nnc(N)o4)c(NCCCn4ccnc4)c3c2)cc1 | > 10 µM | –
25 | N#Cc1ccc(-c2ccc3ncc(-c4nnco4)c(NCCCn4ccnc4)c3c2)cc1 | > 10 µM | –

Source: ChEMBL document CHEMBL4340526, “Discovery and Mechanistic Study of Tailor-Made Quinoline Derivatives as Topoisomerase 1 Poison with Potent Anticancer Activity” (J Med Chem, 2019)
